# Experimental data gathered from unrelated publications.
# Protocols differ between the studies behind these lines.
# Observed: cell growth or viability
Compound,cell line,method,time,IC50
COc1cc(C(=O)c2nc(-c3cccc4cc[nH]c34)c[nH]2)cc(OC)c1OC,M14,MTS,72 h,0.0273 µM
O=C(NO)c1ccc(Cn2cnc3c(Nc4ccc(Cl)cc4)ncnc32)cc1,U-266,MTT,72 h,0.63 µM
CC(=O)N1c2ccc(-c3ccc(C(=O)O)cc3)cc2[C@H](Nc2ccc(Cl)cc2)C[C@@H]1C,MP41,ATP luminescence,72 h,0.154 µM
N#Cc1ccc(-c2cc(CNc3cccc4cccnc34)on2)cc1,HL-60,MTS,72 h,16.5 µM
S=C(N/N=C/c1cccc2cc3ccccc3nc12)Nc1ccccc1,SK-BR-3,MTT,48 h,> 50 µM
COc1cc(C(=O)c2nc(-c3cccc4[nH]nnc34)c[nH]2)cc(OC)c1OC,M14,MTS,72 h,0.0532 µM
Clc1ccc(-c2cc(CNc3cccc4cccnc34)on2)c(Cl)c1,HL-60,MTS,72 h,67.1 µM
COc1cc(C(=O)c2nc(-c3ccnc4[nH]ccc34)c[nH]2)cc(OC)c1OC,M14,MTS,72 h,0.0158 µM
CC(C)CNC(=S)N/N=C/c1cccc2cc3ccccc3nc12,SK-BR-3,MTT,48 h,> 50 µM
NC1=NN(c2ccc([N+](=O)[O-])cc2[N+](=O)[O-])C(=O)C1N=Nc1ccccc1C(=O)O (stereo not drawn),Vero,MTT,72 h,54.4 µM
FC(F)(F)c1ccc(-c2cc(COc3cc(C(F)(F)F)nc4ccccc34)on2)cc1,HL-60,MTS,72 h,> 100 µM
COc1ccccc1-n1cc(CNC(=O)[C@@]2(C)[C@H](O)CC[C@@]3(C)[C@H]2CC[C@]2(C)[C@@H]3C(=O)C[C@@H]3[C@@H]4[C@@H](C)[C@H](C)CC[C@]4(C)CC[C@]32C)nn1,HDF,MTT,24 h,105 µM
COc1ccc(NC(=S)N/N=C/c2cccc3cc4ccccc4nc23)cc1,SK-BR-3,MTT,48 h,> 50 µM
C[C@H]1COCCN1c1nc(N2CCOC[C@@H]2C)c2ccc(-c3cccc(C(=O)NCCOCCOCCOCCONC(=O)c4ccc(F)c(F)c4Nc4ccc(I)cc4F)c3)nc2n1,D54,WST-1,72 h,22.8 µM
Nc1ccn([C@@H]2O[C@H](CO)[C@@H](O)C2(F)F)c(=O)n1,MP41,ATP luminescence,72 h,0.0769 µM
Nc1ccccc1NC(=O)c1ccc(Cn2cnc3c(Nc4ccc(Br)cc4F)ncnc32)cc1,U-266,MTT,72 h,0.46 µM
CO[C@H]1[C@H](O[C@H]([C@H]2O[C@@H](n3ccc(=O)[nH]c3=O)[C@H](O)[C@@H]2O)[C@H](NCCCNC(=O)[C@@H](NC(=O)[C@@H](NC(=O)N[C@H](C(=O)O)C(C)C)[C@@H]2CCN=C(N)N2)[C@@H](O)C(C)C)C(=O)O)O[C@H](CN)[C@H]1O,SK-BR-3,WST-1,,> 35 µM
COc1ccc(-c2nc(N3CCOCC3)c3sc(CN(C)c4ncc(C(=O)NO)cn4)cc3n2)cn1,MP41,ATP luminescence,72 h,0.00596 µM
COc1cc(C(=O)c2nc(-c3cccc4[nH]cnc34)c[nH]2)cc(OC)c1OC,M14,MTS,72 h,0.0159 µM
Fc1ccc(NC(=S)N/N=C/c2cccc3cc4ccccc4nc23)cc1,SK-BR-3,MTT,48 h,> 50 µM
COc1cc(C(=O)c2nc(-c3ccncc3)c[nH]2)cc(OC)c1OC,M14,MTS,72 h,> 1 µM
CC(=O)O[C@@]12CO[C@@H]1C[C@H](O)[C@@]1(C)C(=O)[C@H](O)C3=C(C)[C@@H](OC(=O)[C@H](O)[C@@H](NC(=O)OC(C)(C)C)c4ccccc4)C[C@@](O)([C@@H](OC(=O)c4ccccc4)[C@H]21)C3(C)C,SK-BR-3,MTT,24 h,> 50 µg/mL
O=C1C[C@@H](c2ccccc2)Oc2cc(O)cc(O)c21,Vero,MTT,72 h,103 µM
C[C@H]1[C@H](C)CC[C@]2(C)CC[C@]3(C)C(=CC(=O)[C@@H]4[C@@]5(C)CC[C@@H](O)[C@](C)(C(=O)NCc6cn(-c7ccc(Cl)cc7)nn6)[C@@H]5CC[C@]43C)[C@H]12,HDF,MTT,24 h,191 µM
O=C(NO)c1ccc(Cn2cnc3c(Nc4cccc([N+](=O)[O-])c4)ncnc32)cc1,U-266,MTT,72 h,0.31 µM
N#Cc1ccc(-c2cc(COc3cc(=O)oc4ccccc34)on2)cc1,HL-60,MTS,72 h,> 100 µM
COc1cc(C(=O)c2nc(-c3cccc4[nH]ccc34)c[nH]2)cc2c1OC=CO2,M14,MTS,72 h,0.0073 µM
FC(F)(F)c1cc(OCc2cc(-c3ccccn3)no2)c2ccccc2n1,HL-60,MTS,72 h,> 100 µM
Nc1ccccc1NC(=O)c1ccc(Cn2cnc3c(Nc4ccc(Cl)cc4)ncnc32)cc1,U-266,MTT,72 h,0.33 µM
C[C@H]1[C@H](C)CC[C@]2(C)CC[C@]3(C)C(=CC(=O)[C@@H]4[C@@]5(C)CC[C@@H](O)[C@](C)(C(=O)NCc6cn(-c7ccc(Br)cc7)nn6)[C@@H]5CC[C@]43C)[C@H]12,HDF,MTT,24 h,117 µM
CCS(=O)(=O)Nc1ccc(Oc2ccc(F)cc2F)c(-c2cn(C)c(=O)c3[nH]ccc23)c1,MP41,ATP luminescence,72 h,0.0996 µM
C[C@H]1[C@H](C)CC[C@]2(C)CC[C@]3(C)C(=CC(=O)[C@@H]4[C@@]5(C)CC[C@@H](O)[C@](C)(C(=O)NCc6cn(-c7ccccc7C(F)(F)F)nn6)[C@@H]5CC[C@]43C)[C@H]12,HDF,MTT,24 h,103 µM
COc1cccc2c1C(=O)c1c(O)c3c(c(O)c1C2=O)C[C@@](O)(C(=O)CO)C[C@@H]3O[C@H]1C[C@H](N)[C@H](O)[C@H](C)O1,SK-BR-3,MTT,24 h,54.4 µg/mL
COc1ccc(N(C)c2nc(C)nc3ccccc23)cc1OCCCC(=O)NO,MP41,ATP luminescence,72 h,0.0844 µM
COc1ccc(Nc2ncnc3c2ncn3Cc2ccc(C(=O)Nc3ccccc3N)cc2)cc1,U-266,MTT,72 h,4.21 µM
C/C(=N/NC(=O)c1cn(-c2ccccc2)nc1-c1ccc(F)cc1)c1c(O)cc(C)oc1=O,Vero,MTT,48 h,191 µM
COc1cc(C(=O)c2nc(-c3cccc4c3CC(=O)N4)c[nH]2)cc(OC)c1OC,M14,MTS,72 h,0.0095 µM
COc1ccc(-n2cc(CNC(=O)[C@@]3(C)[C@H](O)CC[C@@]4(C)[C@H]3CC[C@]3(C)[C@@H]4C(=O)C=C4[C@@H]5[C@@H](C)[C@H](C)CC[C@]5(C)CC[C@]43C)nn2)cc1,HDF,MTT,24 h,109 µM
Cc1noc(C)c1-c1cc(C(O)(c2ccccn2)c2ccccn2)c2nc(C3CC3)[nH]c2c1,MP41,ATP luminescence,72 h,0.104 µM
